Data as given in ChEMBL document CHEMBL1287650, “Structural modification of a specific antimicrobial lead against Helicobacter pylori discovered from traditional Chinese medicine and a structure-activity relationship study” (2010).
In brackets after ≈: the same amount, converted by molar mass.

Columns and labels:
Type in all cases: functional
[1] = tested on: Helicobacter pylori; test: Antibacterial activity against Helicobacter pylori SS1 assessed as inhibition of visible growth after 96 hrs by agar dilution method; details: SS1, 96 h
How it was run: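 Agar dilution on Columbia Blood Agar Base with 7% defibrinated sheep blood; compounds dissolved in minimal DMSO, two-fold serial dilutions mixed into medium. Inoculum: cells in saline at 10⁸ CFU/mL. Incubated 37 °C, 96 h, 5% O₂/10% CO₂/85% N₂. DMSO-only blank and metronidazole positive control run alongside. MIC = lowest concentration completely inhibiting visible growth.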

[2] = tested on: Staphylococcus aureus; test: Antibacterial activity against Staphylococcus aureus ATCC 25923 after 18 hrs; details: ATCC 25923, 18 h
[3] = tested on: Staphylococcus epidermidis; test: Antibacterial activity against Staphylococcus epidermidis ATCC 12228 after 18 hrs; details: ATCC 12228, 18 h
[4] = tested on: Micrococcus luteus; test: Antibacterial activity against Micrococcus luteus ATCC 9341 after 18 hrs; details: ATCC 9341, 18 h
[5] = tested on: Bacillus subtilis; test: Antibacterial activity against Bacillus subtilis CMCC 63501 after 18 hrs; details: CMCC 63501, 18 h
[6] = tested on: Escherichia coli; test: Antibacterial activity against Escherichia coli ATCC 25922 after 18 hrs; details: ATCC 25922, 18 h
[7] = tested on: Shigella flexneri; test: Antibacterial activity against Shigella flexneri F2a after 18 hrs
[8] = tested on: Pseudomonas aeruginosa; test: Antibacterial activity against Pseudomonas aeruginosa ATCC 14502 after 18 hrs; details: ATCC 14502, 18 h
[9] = tested on: Candida albicans; test: Antifungal activity against Candida albicans ATCC 1600 after 48 hrs; details: ATCC 1600, 48 h
How it was run: (§1)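 Fungi grown in Sabouraud dextrose broth at 37 °C for 48 h with compounds and positive control dissolved in DMSO; DMSO-only cultures served as blank controls.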

[10] = Antifungal activity against Saccharomyces sake after 48 hrs; details: Saccharomyces sp.; how it was run: as §1
[11] = tested on: Trichophyton rubrum; test: Antifungal activity against Trichophyton rubrum after 48 hrs; how it was run: as §1
[12] = tested on: Nannizzia gypsea; test: Antifungal activity against Microsporum gypseum after 48 hrs; how it was run: as §1

Q: For `CCN(CC)Cc1cc2cc3ccc(=O)oc3cc2o1`, which MIC [1] is on record?
A: The MIC was greater than 50 µg/mL.

Q: For `CCOCc1c2ccoc2c(OC)c2oc(=O)ccc12`, which MIC [1] is on record?
A: The MIC was greater than 50 µg/mL.

Q: With `CCOCc1cc2cc3ccc(=O)oc3cc2o1` as the compound, how does the MIC [1] read?
A: Its MIC is greater than 50 µg/mL.

Q: Which MIC [1] does the source give for `CCCCOCc1cc2cc3ccc(=O)oc3cc2o1` here?
A: The MIC was 50 µg/mL (≈ 184 µM).

Q: With `O=c1ccc2cc3cc(Br)oc3cc2o1` as the compound, how does the MIC [1] read?
A: The MIC was 6.25 µg/mL (≈ 23.6 µM).

Q: With `O=c1cc(CO)c2cc3ccoc3cc2o1` as the compound, how does the MIC [1] read?
A: Its MIC is 0.78 µg/mL (≈ 3.61 µM).

Q: With `Cc1coc2cc3oc(=O)ccc3cc12` as the compound, how does the MIC [1] read?
A: Its MIC is 12.5 µg/mL (≈ 62.4 µM).

Q: Which MIC [1] does the source give for `CCCOCc1c2ccoc2c(OC)c2oc(=O)ccc12` here?
A: The MIC was greater than 50 µg/mL.

Q: What does the source list for `COc1c2occc2c([N+](=O)[O-])c2ccc(=O)oc12`?
A: MIC [2]: > 64 µg/mL; MIC [1]: 1.56 µg/mL (≈ 5.97 µM); MIC [3]: > 64 µg/mL; MIC [4]: > 64 µg/mL; MIC [5]: > 64 µg/mL; MIC [6]: > 64 µg/mL; MIC [7]: > 64 µg/mL; MIC [8]: > 64 µg/mL; MIC [9]: > 64 µg/mL; MIC [10]: > 64 µg/mL; MIC [11]: > 64 µg/mL; MIC [12]: > 64 µg/mL

Q: With `COc1c2occc2c(/N=C/c2ccccc2)c2ccc(=O)oc12` as the compound, how does the MIC [1] read?
A: Its MIC is greater than 50 µg/mL.

Q: With `CCOC(=O)COc1c2occc2cc2ccc(=O)oc12` as the compound, how does the MIC [1] read?
A: The MIC was greater than 50 µg/mL.

Q: With `COCc1c2ccoc2c(OC)c2oc(=O)ccc12` as the compound, how does the MIC [1] read?
A: Its MIC is greater than 50 µg/mL.

Q: Which MIC [1] does the source give for `COc1ccc(NCc2c3ccoc3c(OC)c3oc(=O)ccc23)cc1` here?
A: The MIC was 12.5 µg/mL (≈ 35.6 µM).

Q: With `COc1c2occc2c(S(=O)(=O)Oc2ccccc2)c2ccc(=O)oc12` as the compound, how does the MIC [1] read?
A: The MIC was greater than 50 µg/mL.

Q: Which MIC [1] does the source give for `COc1c2occc2c(S(=O)(=O)Nc2ccc([N+](=O)[O-])cc2)c2ccc(=O)oc12` here?
A: Its MIC is greater than 50 µg/mL.

Q: For `COCc1cc2cc3ccc(=O)oc3cc2o1`, which MIC [1] is on record?
A: Its MIC is 50 µg/mL (≈ 217 µM).

Q: With `CCN(CC)Cc1c2ccoc2c(OC)c2oc(=O)ccc12` as the compound, how does the MIC [1] read?
A: Its MIC is greater than 50 µg/mL.

Q: With `COc1c2occc2c(S(=O)(=O)OC)c2ccc(=O)oc12` as the compound, how does the MIC [1] read?
A: Its MIC is greater than 50 µg/mL.

Q: Which MIC [1] does the source give for `Cc1ncc([N+](=O)[O-])n1CCO` [METRONIDAZOLE] here?
A: The MIC was 0.5 µg/mL (≈ 2.92 µM).

Q: Which MIC [1] does the source give for `O=c1ccc2cc3cc(CCl)oc3cc2o1` here?
A: The MIC was greater than 50 µg/mL.

Q: Which MIC [1] does the source give for `COc1ccc(NS(=O)(=O)c2c3ccoc3c(OC)c3oc(=O)ccc23)cc1` here?
A: The MIC was greater than 50 µg/mL.

Q: With `O=c1cc(-c2ccccc2)c2cc3ccoc3cc2o1` as the compound, how does the MIC [1] read?
A: Its MIC is 12.5 µg/mL (≈ 47.7 µM).

Q: Which MIC [1] does the source give for `O=c1ccc2cc3cc([N+](=O)[O-])oc3cc2o1` here?
A: Its MIC is 3.12 µg/mL (≈ 13.5 µM).

Q: Which MIC [1] does the source give for `O=c1ccc2cc3ccoc3c(O)c2o1` [XANTHOTOXOL] here?
A: Its MIC is greater than 50 µg/mL.

Q: For `CCc1cc(=O)oc2cc3occc3cc12`, which MIC [1] is on record?
A: Its MIC is 6.25 µg/mL (≈ 29.2 µM).

Q: Which MIC [1] does the source give for `COc1c2occc2cc2ccc(=O)oc12` [METHOXSALEN] here?
A: The MIC was 25 µg/mL (≈ 116 µM).

Q: For `CCOc1c2occc2cc2ccc(=O)oc12`, which MIC [1] is on record?
A: The MIC was greater than 50 µg/mL.

Q: For `COc1c2occc2c(Cl)c2ccc(=O)oc12`, which MIC [1] is on record?
A: The MIC was greater than 50 µg/mL.

Q: Which results are given for `O=c1ccc2cc3ccoc3cc2o1` [PSORALEN]?
A: MIC [2]: > 64 µg/mL; MIC [1]: 6.25 µg/mL (≈ 33.6 µM); MIC [3]: > 64 µg/mL; MIC [4]: > 64 µg/mL; MIC [5]: > 64 µg/mL; MIC [6]: > 64 µg/mL; MIC [7]: > 64 µg/mL; MIC [8]: > 64 µg/mL; MIC [9]: > 64 µg/mL; MIC [10]: > 64 µg/mL; MIC [11]: > 64 µg/mL; MIC [12]: > 64 µg/mL

Q: Which MIC [1] does the source give for `O=c1cc(CBr)c2cc3ccoc3cc2o1` here?
A: The MIC was 1.56 µg/mL (≈ 5.59 µM).

Q: With `Cc1c2ccoc2cc2oc(=O)ccc12` as the compound, how does the MIC [1] read?
A: Its MIC is 12.5 µg/mL (≈ 62.4 µM).

Q: With `O=c1ccc2cc3cc(Cl)oc3cc2o1` as the compound, how does the MIC [1] read?
A: The MIC was 6.25 µg/mL (≈ 28.3 µM).

Q: With `CC(=O)OCc1cc(=O)oc2cc3occc3cc12` as the compound, how does the MIC [1] read?
A: The MIC was 1.56 µg/mL (≈ 6.04 µM).

Q: With `COc1c2occc2c(N)c2ccc(=O)oc12` as the compound, how does the MIC [1] read?
A: Its MIC is 25 µg/mL (≈ 108 µM).

Q: Which MIC [1] does the source give for `COc1c2occc2c(S(N)(=O)=O)c2ccc(=O)oc12` here?
A: Its MIC is greater than 50 µg/mL.

Q: Which MIC [1] does the source give for `O=c1cc(C(F)(F)F)c2cc3ccoc3cc2o1` here?
A: Its MIC is 12.5 µg/mL (≈ 49.2 µM).

Q: Which MIC [1] does the source give for `O=C(O)COc1c2occc2cc2ccc(=O)oc12` here?
A: Its MIC is greater than 50 µg/mL.

Q: Which results are given for `Cc1cc(=O)oc2cc3occc3cc12`?
A: MIC [2]: > 64 µg/mL; MIC [1]: 0.39 µg/mL (≈ 1.95 µM); MIC [3]: > 64 µg/mL; MIC [4]: > 64 µg/mL; MIC [5]: > 64 µg/mL; MIC [6]: > 64 µg/mL; MIC [7]: > 64 µg/mL; MIC [8]: > 64 µg/mL; MIC [9]: > 64 µg/mL; MIC [10]: > 64 µg/mL; MIC [11]: > 64 µg/mL; MIC [12]: > 64 µg/mL

Q: For `CC(=O)Oc1c2occc2cc2ccc(=O)oc12`, which MIC [1] is on record?
A: The MIC was greater than 50 µg/mL.

Q: For `COc1c2occc2c(CCl)c2ccc(=O)oc12`, which MIC [1] is on record?
A: The MIC was 25 µg/mL (≈ 94.5 µM).

Q: For `COc1c2occc2c(Br)c2ccc(=O)oc12`, which MIC [1] is on record?
A: Its MIC is greater than 50 µg/mL.

Q: Which MIC [1] does the source give for `O=c1ccc2c([N+](=O)[O-])c3ccoc3c(O)c2o1` here?
A: The MIC was 25 µg/mL (≈ 101 µM).

Q: With `COc1c2occc2c(CNc2ccc([N+](=O)[O-])cc2)c2ccc(=O)oc12` as the compound, how does the MIC [1] read?
A: Its MIC is greater than 50 µg/mL.

Q: With `O=Cc1cc(=O)oc2cc3occc3cc12` as the compound, how does the MIC [1] read?
A: The MIC was 1.56 µg/mL (≈ 7.28 µM).

Q: For `CC(=O)OCc1cc2cc3ccc(=O)oc3cc2o1`, which MIC [1] is on record?
A: Its MIC is greater than 50 µg/mL.

Q: Which MIC [1] does the source give for `CC(=O)Oc1c2occc2c([N+](=O)[O-])c2ccc(=O)oc12` here?
A: Its MIC is 25 µg/mL (≈ 86.4 µM).

Q: For `CCCCOCc1c2ccoc2c(OC)c2oc(=O)ccc12`, which MIC [1] is on record?
A: The MIC was 50 µg/mL (≈ 165 µM).

Q: With `CCN(CC)S(=O)(=O)c1c2ccoc2c(OC)c2oc(=O)ccc12` as the compound, how does the MIC [1] read?
A: Its MIC is greater than 50 µg/mL.

Q: Which MIC [1] does the source give for `CCCc1cc(=O)oc2cc3occc3cc12` here?
A: The MIC was 12.5 µg/mL (≈ 54.8 µM).
